Bioassay records: PubChem, several laboratories
Only some compounds are listed: those with a hit (about 3.1% of all), similar ones and a draw of the others.
pPAFAH inh – pPAFAH (human) enzyme inhibition | Q13093 | recombinant pPAFAH, FP-rhodamine probe fluorescence polarization | inhibition, % at 3.39 µM | hit rate 1.5% among 330,000 | AID 463082;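 active = inhibition above the mean inhibition across the screen plus 3 SD, cut at about 25% in these data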;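 also: inhibitors block binding of the rhodamine activity-based probe so polarization drops; 0% = enzyme with DMSO and 100% = wells lacking pPAFAH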
PAFAH1B2 inh – inhibitors of human PAFAH1B2 | P68402 | recombinant PAFAH1B2, FP-rhodamine activity probe, fluorescence polarization | inhibition, % at 3.39 µM | hit rate 1.2% among 340,000 | AID 492953;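 active = inhibition above the mean of all tested compounds plus 3 SD, cut at about 24% in these data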;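 also: 0% = enzyme with DMSO and 100% = wells lacking PAFAH1B2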
Target sequence (P68402 whole entry, looked up): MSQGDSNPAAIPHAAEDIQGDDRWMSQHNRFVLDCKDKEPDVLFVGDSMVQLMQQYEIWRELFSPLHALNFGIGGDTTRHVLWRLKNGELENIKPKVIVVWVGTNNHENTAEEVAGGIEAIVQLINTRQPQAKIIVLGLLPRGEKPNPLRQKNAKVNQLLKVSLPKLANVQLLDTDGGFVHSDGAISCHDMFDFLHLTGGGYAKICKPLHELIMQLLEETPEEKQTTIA
PAFAH2 inh – PAFAH2 (human) inhibition; recombinant PAFAH2, FP-rhodamine activity probe, fluorescence polarization; inhibition, % at 3.39 µM; hit rate 0.99% among 340,000; AID 492956;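 active = inhibition above the mean over all tested compounds plus 3 SD, cut at about 30% in these data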;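 also: inhibitors block probe labeling of enzyme so polarization drops; 0% = enzyme with DMSO and 100% = wells lacking PAFAH2 protein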
Apaf-1 inh – inhibitors of human Apaf-1 apoptosome. O14727. reconstituted apoptosome caspase-3 activity, DEVD-Rh110 fluorescence. inhibition, % at 20 µM. hit rate 0.71% among 330,000; active = inhibition of at least 40% at 20 µM;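 also: plate controls were DMSO wells for no effect and DEVD-CHO caspase inhibitor wells for full effect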
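System: reconstituted apoptosome with Apaf-1, cytochrome c, caspase-9, procaspase-3, dATP; Signal: Rh110 fluorescence intensity; Schedule: 30 min compound preincubation, 50 min activation, room temperature; Reagent: cytochrome c trigger plus (Z-DEVD)2-Rh110 caspase-3 substrate.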
PAFAH1B3 FP inh – inhibitors of human PAFAH1B3. Q15102. recombinant PAFAH1B3, FP-rhodamine probe, fluorescence polarization. inhibition, % at 3.39 µM. hit rate 0.28% among 340,000;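 active = inhibition above the screen-wide average of all tested compounds plus 3 SD, cut at about 25% in these data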;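 also: 0% = enzyme with DMSO only and 100% = wells lacking PAFAH1B3 protein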
Target sequence (Q15102 whole entry, looked up): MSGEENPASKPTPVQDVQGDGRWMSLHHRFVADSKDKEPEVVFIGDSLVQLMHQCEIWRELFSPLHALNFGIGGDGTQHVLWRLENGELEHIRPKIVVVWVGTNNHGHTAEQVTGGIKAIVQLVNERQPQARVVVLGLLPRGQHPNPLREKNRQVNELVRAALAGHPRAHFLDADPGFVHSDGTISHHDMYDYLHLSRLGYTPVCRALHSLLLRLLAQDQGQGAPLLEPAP
An asterisk follows results filed as active; · = no result given.

SMILES	pPAFAH inh	PAFAH1B2 inh	PAFAH2 inh	Apaf-1 inh	PAFAH1B3 FP inh
Cn1cccc1CC(=O)NNC(=S)NC(=O)c1ccccc1Br	26*	4	0	-1	3
Cc1ccc(CNC(=O)COC(=O)CCOc2ccc(C)cc2)cc1	27*	7	-6	15	-1
COc1ccc(-c2nnc(C)c3nocc23)cc1	25*	-2	0	9	0
CC1CCN(S(=O)(=O)c2cccc(C(=O)NCc3cccs3)c2)CC1	-2	27*	5	4	0
C/C(CC(=O)Nc1ccc(N(C)C)cc1)=N\NC(=O)c1ccc(C(C)(C)C)cc1	5	9	37*	25	10
O=C(OCc1cccc(Cl)c1)c1cc([N+](=O)[O-])ccc1N1CCOCC1	6	6	3	18	2
Fc1cccc(Cl)c1CNc1ccc(N2CCCC2)cc1	19	5	4	48*	7
NC(=O)C1CCN(C2=C(NS(=O)(=O)c3ccccc3)C(=O)c3ccccc3C2=O)CC1	6	5	-4	21	4
O=C(O)c1ccc(CN2C(=O)c3ccc(Oc4ccc([N+](=O)[O-])cc4)cc3C2=O)cc1	3	3	7	8	4
CN(c1ccc(C(=O)N2CCN(Cc3ccccc3)CC2)cc1)S(=O)(=O)c1ccc(Cl)cc1	4	1	-5	22	3
COc1cc(C)c(/C=C/C(C)=C/C=C/C(C)=C/C(=O)O)c(C)c1C	29*	1	17	1	3
COc1cccc(O)c1CN1CCC(C(=O)Nc2ccc(Oc3cccnc3)cc2)CC1	0	-4	-8	16	0
CCc1nc(NC(=O)Cc2csc(C)n2)sc1C(=O)OC	4	8	2	-24	7
O=C(c1ccco1)[C@@H]1[C@@H]2C(=O)N(c3ccc(F)cc3)C(=O)[C@@H]2C2c3ccccc3C=CN21 (some centres not stated)	4	·	·	83*	·
O=C(/C=C/c1ccc(Cl)c(C(F)(F)F)c1)N1CCN(c2ccccn2)CC1	29*	2	40*	10	3
O=C(O)CC/C(=N\Nc1ccccc1[N+](=O)[O-])c1cccs1	12	1	3	15	9
CC(NS(=O)(=O)c1ccc2c(c1)OCCO2)c1ccccc1 (configuration not stated)	8	27*	6	2	6
COc1ccc(-c2n[nH]c(=S)n2Cc2ccccc2)cc1	3	-1	2	7	1
COc1ccc(CNC(=O)COC(=O)C2(C)CC2(Cl)Cl)cc1 (configuration not stated)	0	-2	1	-1	7
COc1ccccc1NS(=O)(=O)c1ccc(-c2cnc(C3CC3)o2)cc1	-5	4	24	11	9
CC(=O)c1ccc2c(c1)C1C=CCC1C(c1ccc(S(=O)(=O)N3CCOCC3)cc1)N2 (configuration not stated)	12	4	-3	·	4
CCOC(=O)Cn1c(=O)oc2cc(S(=O)(=O)Nc3c(C)cc(C)cc3C)ccc21	25*	-1	5	5	6
O=C(COc1ccc(Cl)cc1)Nc1ccc(N2CCN(C(=O)c3ccco3)CC2)cc1	17	-1	11	1	9
CCOC(=O)NC(=O)CSc1nc(-c2ccc(C)c(C)c2)cn1-c1ccccc1	32*	3	3	16	0
CCOc1ccc(NC(=O)CN(C)C(=O)c2ccccc2OCc2c(C)noc2C)cc1OCC	1	0	-3	57*	7
SMILES	pPAFAH inh	PAFAH1B2 inh	PAFAH2 inh	Apaf-1 inh	PAFAH1B3 FP inh
COc1ccc(NS(=O)(=O)c2ccc(C)c(C(=O)NC3CCN(Cc4ccccc4)CC3)c2)cc1	26*	-2	4	3	-1
CSc1ncc(C(=O)Nc2ccc(C(C)=O)cc2)c(C)n1	·	0	-7	5	0
COc1cc(OC)c(C(=O)OCC(=O)NCCC2=CCCCC2)cc1OC	1	-3	11	-7	0
NC(=O)C1CCN(C2=C(Cl)C(=O)c3ccccc3C2=O)CC1	0	35*	47*	73*	43*
O=C(NCCc1nccs1)C1CCC(=O)N(CCc2ccc(Cl)cc2)C1 (configuration not stated)	6	2	0	5	19
Cc1ccc(Cc2cnc(NC(=O)C3CCCO3)s2)cc1 (configuration not stated)	10	28*	-1	11	4
CCCCCOC(=O)Cn1c(=O)oc2ccccc21	8	7	0	2	0
COc1ccc(C2CC2/C(C)=N/OC(=O)c2cccs2)cc1 (configuration not stated)	0	-4	-5	25	4
O=C(NCc1ccccn1)c1ccc(OC2CCN(Cc3cccs3)CC2)cc1	0	-2	-4	2	2
CCOc1cc(/C=C2\C(=O)N(c3cccc(C(=O)O)c3)N=C2C(F)(F)F)ccc1OCC(=O)Nc1ccccc1OC	37*	·	·	21	·
CCc1cc(/C(Cc2ccc3ccccc3n2)=N\O)c(O)cc1O	20	24	17	-2	41*
COC1(OC)C=CC(=O)C=C1NC(=O)c1ccccc1OC(C)=O	-6	1	-3	6	11
CCOC(=O)N1CCN(C(=O)c2ccc3c(=O)n(CCC4=CCCCC4)c(=S)[nH]c3c2)CC1	5	25*	9	21	3
O=C(C1CCN(S(=O)(=O)c2ccccc2F)CC1)N1CCN(Cc2ccc3c(c2)OCO3)CC1	-1	4	2	2	7
Cc1ccccc1NC(=O)CSc1ccsc1[N+](=O)[O-]	27*	4	22	-6	14
O=S(=O)(Nc1ccc(-n2cnnn2)cc1)c1cccc(Cl)c1	·	8	-2	2	2
Cc1ccc([N+](=O)[O-])cc1NC(=O)Cc1cccs1	27*	-2	1	3	2
